Test results published in ChEMBL document CHEMBL5120910, “Small-Molecule Gankyrin Inhibition as a Therapeutic Strategy for Breast and Lung Cancer” (J Med Chem, 2022).
Calls of active or inactive are those of the source. The calls are words filed in the database; no cut-off is given here.

Assays:
[1] = test system: A549; assay: Inhibition of gankyrin-proteasome protein-protein interaction in human A549 cells assessed as increase in phosphorylated p53 level at serine 15 residue at 0.04 to 0.33 uM measured after 48 hrs by Western blotting analysis; type: cell-based; details: dose 0.04-0.33 µM
How it was run: (§1)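 Cells in 10 cm dishes treated with varying concentrations (0.5% DMSO final) or DMSO only for 48 h. Lysed in RIPA with protease/phosphatase inhibitors on ice for 60 min. 15 μg protein resolved under reducing conditions, transferred to PVDF, and probed for p53, phospho-p53 S6/S15, Rb, gankyrin and cyclophilin. Detection by HRP-secondary ECL.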

[2] = test system: A549; assay: Antitumor activity in human A549 cells cultured as 3D spheroids assessed as fold decrease in spheroid volume at 0.15 uM measured up to 15 days by inverted microscopic analysis; type: functional; details: time <= 15 day
How it was run: (§2)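 Spheroids formed from 2000 cells/well in ultra-low attachment U-bottom wells over 3 days, then given a single dose on day 3. Half the media was replenished every 3 days. Transmitted-light images were taken through day 15, and spheroid volume was computed from images and expressed as fold-difference. Mean ± SD, n = 8; unpaired t-test.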

[3] = test system: A549; assay: Antitumor activity against human A549 cells tumor spheroids assessed as decrease in live cells by measuring green fluorescence intensity measured at 15 days by calcein AM staining based fluorescence microscopic analysis; type: functional, cell-based; details: dose 0.15-5 µM, time 15.0 day, DDE = dose-dependent effect
How it was run: (§3)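 Live/dead staining of 3D spheroids at day 15 after single-dose treatment: media replaced by kit reagent with calcein AM (live, green) and EthD-III (dead, red), 30 min in dark at room temperature, imaged at 4X by fluorescence microscopy. Mean ± SD, n = 4; unpaired Student's t-test.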

[4] = test system: A549; assay: Antiproliferative activity against human A549 cells assessed as cell growth inhibition measured after 72 hrs by MTT assay; type: functional, cell-based; details: A549, 72 h
How it was run: (§4)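 Cells seeded at 2.5 × 10^4 cells/well, allowed 24 h before dosing, then exposed to increasing concentrations (0.5% DMSO final) for 72 h at 37 °C, 5% CO2. MTT added at 1 mg/mL final in complete media for 2 h, formazan dissolved in DMSO, absorbance read at 570 nm. 6–8 repeats per treatment; IC50 from concentration–response fit.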

[5] = Metabolic stability in human liver microsomes assessed as compound remaining preincubated for 10 mins followed by NADPH addition measured after 60 mins by HPLC analysis; type: ADME, Microsome; details: read-out: Stability
[6] = test system: A549; assay: Inhibition of gankyrin-proteasome protein-protein interaction in human A549 cells assessed as increase in phosphorylated p53 level at serine 6 residue at 0.12 to 1 uM measured after 48 hrs by Western blotting analysis; type: cell-based; details: dose 0.12-1 µM; how it was run: as §1
[7] = target: T1, 26S proteasome non-ATPase regulatory subunit 10 (Homo sapiens) (UniProt O75832); assay: Binding affinity to gankyrin in human A549 cells assessed as decrease in thermal stability at 0.3 uM incubated for 48 hrs followed by heat treatment at 50 to 65 degreeC by CETSA; type: cell-based
T1 sequence (whole entry): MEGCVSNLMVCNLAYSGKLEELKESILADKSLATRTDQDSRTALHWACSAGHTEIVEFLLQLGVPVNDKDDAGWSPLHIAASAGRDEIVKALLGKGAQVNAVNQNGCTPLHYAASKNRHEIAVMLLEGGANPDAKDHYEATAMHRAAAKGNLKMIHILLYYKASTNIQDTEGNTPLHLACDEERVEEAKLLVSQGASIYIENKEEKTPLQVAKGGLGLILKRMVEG
How it was run: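 CETSA: cells treated with compound for 48 h, then heated across a temperature range. Soluble gankyrin was detected by western blot and melt curves were constructed. Mean ± SD, n = 3.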

[8] = test system: A549; assay: Inhibition of gankyrin-proteasome protein-protein interaction in human A549 cells assessed as increase in phosphorylated p53 level at serine 6 residue at 0.60 to 5 uM measured after 48 hrs by Western blotting analysis; type: cell-based; details: dose 0.6-5 µM; how it was run: as §1
[9] = test system: A549; assay: Induction of cell cycle arrest in human A549 cells assessed as increase in cell accumulation at G0/G1 phase at 0.3 uM measured after 72 hrs by propidium iodide staining based flow cytometry analysis; type: functional
How it was run: (§5)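 Cells in 10 cm dishes treated for 72 h (0.1% DMSO final; DMSO-only control). Harvested in cold PBS, fixed in 70% ethanol at −20 °C overnight, stained with PI for 40 min at 37 °C, then analysed by flow/imaging cytometry for G0/G1, S and G2/M fractions. Mean ± SD, n = 3.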

[10] = Cytotoxicity against HEK293 cells assessed as cell growth inhibition measured after 72 hrs by MTT assay; type: toxicity, cell-based; details: human; how it was run: as §4
[11] = test system: A549; assay: Antitumor activity against human A549 cells tumor spheroids assessed as increase in dead cells by measuring red fluorescence intensity measured at 15 days by EthD-III staining based fluorescence microscopic analysis; type: functional, cell-based; details: dose 0.15-5 µM, time 15.0 day, DDE = dose-dependent effect; how it was run: as §3
[12] = test system: MDA-MB-231; assay: Antiproliferative activity against human MDA-MB-231 cells assessed as cell growth inhibition measured after 72 hrs by MTT assay; type: functional, cell-based; details: MDA-MB-231, 72 h; how it was run: as §4
[13] = target: T1, 26S proteasome non-ATPase regulatory subunit 10 (Homo sapiens); assay: Binding affinity to gankyrin (unknown origin) expressed in Escherichia coli BL21 (DE3) expression system assessed as decrease in thermal denaturation at 1.5 uM measured at 5 to 90 degreeC by circular dichroism spectropolarimeter analysis
How it was run: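 Recombinant His-tagged gankyrin expressed in E. coli BL21(DE3) Codon+RIL (IPTG 1 mM, 25 °C, ~5 h) and purified by Ni2+-IMAC. Thermal denaturation followed by CD at 217 nm over 5–90 °C with compound at 1.5 μM.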

[14] = test system: A549; assay: Induction of cell cycle arrest in human A549 cells assessed as decrease in cell accumulation at G2/M phase at 0.3 uM measured after 72 hrs by propidium iodide staining based flow cytometry analysis; type: functional; how it was run: as §5
[15] = test system: A549; assay: Induction of cell cycle arrest in human A549 cells assessed as decrease in cell accumulation at S phase at 0.3 uM measured after 72 hrs by propidium iodide staining based flow cytometry analysis; type: functional; how it was run: as §5
[16] = test system: A549; assay: Inhibition of gankyrin-proteasome protein-protein interaction in human A549 cells assessed as increase in phosphorylated p53 level at serine 6 residue at 0.04 to 0.33 uM measured after 48 hrs by Western blotting analysis; type: cell-based; details: dose 0.04-0.33 µM; how it was run: as §1
[17] = test system: A549; assay: Inhibition of gankyrin-proteasome protein-protein interaction in human A549 cells assessed as increase in phosphorylated p53 level at serine 15 residue at 0.12 to 1 uM measured after 48 hrs by Western blotting analysis; type: cell-based; details: dose 0.12-1 µM; how it was run: as §1
[18] = target: T1, 26S proteasome non-ATPase regulatory subunit 10 (Homo sapiens); assay: Binding affinity to gankyrin (unknown origin) assessed as change in melting temperature at 300 uM by SYPRO orange staining based thermal shift assay
[19] = test system: A549; assay: Inhibition of colony formation in human A549 cells at 0.3 uM incubated for 48 hrs followed by replacement of fresh media every alternative day measured after 7 days by crystal violet staining based clonogenic assay relative to control; values are per cent of control; details: A549, 48 h
[20] = test system: A549; assay: Antitumor activity in human A549 cells cultured as 3D spheroids assessed as fold decrease in spheroid volume at 0.30 uM measured up to 15 days by inverted microscopic analysis; type: functional; details: dose 0.3 µM; time <= 15 day; how it was run: as §2
[21] = test system: A549; assay: Antitumor activity in human A549 cells cultured as 3D spheroids assessed as fold decrease in spheroid volume at 2.5 uM measured up to 15 days by inverted microscopic analysis; type: functional; details: time <= 15 day; how it was run: as §2
[22] = target: T1, 26S proteasome non-ATPase regulatory subunit 10 (Homo sapiens); assay: Binding affinity to gankyrin (unknown origin) expressed in Escherichia coli BL21 (DE3) expression system assessed as formation of white precipitation of the compound at 1.5 uM
[23] = test system: A549; assay: Antitumor activity in human A549 cells cultured as 3D spheroids assessed as fold decrease in spheroid volume at 5 uM measured up to 15 days by inverted microscopic analysis; type: functional; details: time <= 15 day; how it was run: as §2
[24] = test system: A549; assay: Antitumor activity in human A549 cells cultured as 3D spheroids assessed as fold decrease in spheroid volume at 1 uM measured up to 15 days by inverted microscopic analysis; type: functional; details: time <= 15 day; how it was run: as §2
[25] = test system: A549; assay: Antitumor activity in human A549 cells cultured as 3D spheroids assessed as fold decrease in spheroid volume at 0.5 uM measured up to 15 days by inverted microscopic analysis; type: functional; details: time <= 15 day; how it was run: as §2
[26] = test system: A549; assay: Colony formation in human A549 cells at 1 uM incubated for 48 hrs followed by replacement of fresh media every alternative day measured after 7 days by crystal violet staining based clonogenic assay relative to control; details: A549, 48 h
[27] = test system: A549; assay: Inhibition of colony formation in human A549 cells at 0.5 uM incubated for 48 hrs followed by replacement of fresh media every alternative day measured after 7 days by crystal violet staining based clonogenic assay relative to control; values are per cent of control; details: A549, 48 h
[28] = test system: A549; assay: Inhibition of gankyrin-proteasome protein-protein interaction in human A549 cells assessed as increase in p53 level at 0.12 to 1 uM measured after 48 hrs by Western blotting analysis; type: cell-based; details: dose 0.12-1 µM; how it was run: as §1
[29] = test system: A549; assay: Inhibition of gankyrin-proteasome protein-protein interaction in human A549 cells assessed as increase in Rb level at 0.12 to 1 uM measured after 48 hrs by Western blotting analysis; type: cell-based; details: dose 0.12-1 µM; how it was run: as §1

Compound | Activity [1] | Activity [3] | IC50 [4] | remaining at 1 h [5] | Activity [6] | Activity [8] | IC50 at 72 h [10] | Activity [11] | IC50 [12] | Activity [13] | Activity [16] | Activity [17] | Activity [18] | Activity [22] | further results
COC(=O)c1ccc(-c2cn(CCCC(=O)Nc3ccc(-c4ccccc4)cc3)nn2)cc1 | Active | Dde | 0.33 µM | 87% | Active | Active | > 100 µM | Dde | > 100 µM | Active | Active | Active | Active |  | fold change (FC) [2]: 3.6; Activity [7]: Active; Activity [9]: Active; Activity [14]: Active; Activity [15]: Active; growth, % of control at 0.3 µM [19]: 44.6%; fold change (FC) [20]: 2.4
Cc1ccc(NC(=S)CCCn2cc(-c3ccc(C(F)(F)F)cc3)nn2)cc1 | Active | Dde | 5.5 µM | 73% | Active | Active | > 100 µM | Dde | 83.2 µM | Active | Active | Active | Active | Active | fold change (FC) [21]: 3.3; fold change (FC) [23]: 3.5
FC(F)(F)c1ccc(-c2cn(CCCC(=S)Nc3ccc(-c4ccccc4)cc3)nn2)cc1 |  | Dde | 1 µM | 80% | Active | Active | > 100 µM | Dde | > 100 µM | Active | Active |  | Active | Active | fold change (FC) [24]: 4; fold change (FC) [25]: 3.8; growth, % of control at 1 µM [26]: 61.4%; growth, % of control at 0.5 µM [27]: 83.8%; Activity [28]: Active; Activity [29]: Active
